Calls of active or inactive are those of the source. How the calls were made is not given here.
Columns and labels:
Spodoptera exigua = assay: Insecticidal activity against larvae of Spodoptera exigua fed with artificial diet containing compound assessed as mortality after 6 days by high-throughput screening assay; format: functional; design: concentration or dose not given beside the values
How it was run: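 Artificial diet (100 μl/well, 96-well) pretreated with 12 μg compound in 30 μl DMSO-acetone-water (2:1:7), dried several hours, then seeded with eggs. Plates covered, kept in dark at 29°C, mortality recorded 6 days post-treatment. Six replicates per treatment.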

Aedes aegypti = assay: Insecticidal activity against larvae of Aedes aegypti assessed as mortality after 3 days by high-throughput screening assay; format: functional, organism-based
How it was run: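 One-day-old larvae placed in 96-well plates pre-treated with 6 μg/well, applied in 15 μl DMSO-acetone-water (1:1:8) and dried. Plates lidded, held at room temperature, mortality graded 3 days post-treatment. Six replicates per treatment.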

| Compound | mortality (Spodoptera exigua) [%] | mortality (Aedes aegypti) |
| --- | --- | --- |
| COCCNC(=O)c1c(CSc2ccc(Cl)cc2)noc1C(=O)NCc1ccccc1 | 17 | inactive |
| CC(C)NC(=O)c1onc(CSc2ccccn2)c1C(=O)NC(C)C | 50 | inactive |
| C=CCNC(=O)c1onc(CSc2ccccn2)c1C(=O)NCC=C | 17 | inactive |
| CCCCNC(=O)c1onc(CSc2cc(C)cc(C)c2)c1C(=O)NCCCC | – | inactive |
| COc1cccc(SCc2noc(C(=O)NCc3ccccc3)c2C(=O)NCc2ccccc2)c1 | 50 | inactive |
| C=CCNC(=O)c1onc(CSc2ccncc2)c1C(=O)NCC=C | 17 | inactive |
| Cc1cc(C)cc(SCc2noc(C(=O)NCCC(C)C)c2C(=O)NCCC(C)C)c1 | – | inactive |
| CCCNC(=O)c1onc(CSc2ccccc2)c1C(=O)NCCC | 50 | inactive |
| CCCNC(=O)c1onc(CSc2ccc(F)cc2)c1C(=O)NCCC | 33 | inactive |
| COCCNC(=O)c1c(CSc2ccccc2)noc1C(=O)NCc1ccccc1 | 17 | inactive |
| CCCNC(=O)c1onc(CSc2ccc(Cl)cc2)c1C(=O)NCCC | 50 | inactive |
| CC(C)CCNC(=O)c1onc(CSc2ccccc2)c1C(=O)NCCC(C)C | 33 | inactive |
| CC(C)NC(=O)c1onc(CSc2ccc(F)cc2)c1C(=O)NC(C)C | 50 | inactive |
| Cc1cc(C)cc(SCc2noc(C(=O)NC(C)C)c2C(=O)NC(C)C)c1 | – | inactive |
| O=C(NCc1ccccc1)c1onc(CSc2ccccc2)c1C(=O)NCc1ccccc1 | 67 | inactive |
| COCCNC(=O)c1onc(CSc2ccccn2)c1C(=O)NCCOC | 17 | inactive |
| C=CCNC(=O)c1onc(CSc2ccc(Cl)cc2)c1C(=O)NCC=C | 17 | inactive |

| Compound | mortality (Spodoptera exigua) [%] | mortality (Aedes aegypti) |
| --- | --- | --- |
| CC(C)CCNC(=O)c1onc(CSc2ccccn2)c1C(=O)NCCC(C)C | – | inactive |
| C=CCNC(=O)c1onc(CSc2cc(C)cc(C)c2)c1C(=O)NCC=C | 17 | inactive |
| CCCNC(=O)c1onc(CSc2cccc(OC)c2)c1C(=O)NCCC | 50 | inactive |
| COCCNC(=O)c1onc(CSc2ccncc2)c1C(=O)NCCOC | 50 | inactive |
| C=CCNC(=O)c1c(CSc2ccccc2)noc1C(=O)NCc1ccccc1 | 0 | inactive |
| CCCCNC(=O)c1onc(CSc2ccccc2)c1C(=O)NCCCC | – | inactive |
| CCCCNC(=O)c1onc(CSc2ccc(F)cc2)c1C(=O)NCCCC | 50 | inactive |
| C=CCNC(=O)c1onc(CSc2ccccc2)c1C(=O)NCC=C | 33 | inactive |
| COCCNC(=O)c1onc(CSc2cc(C)cc(C)c2)c1C(=O)NCCOC | – | inactive |
| CC(C)NC(=O)c1c(CS(=O)(=O)c2ccc(Cl)cc2)noc1C(=O)NCc1ccccc1 | – | inactive |
| CCCNC(=O)c1onc(CSc2ccccn2)c1C(=O)NCCC | 50 | inactive |
| CCCCNC(=O)c1onc(CSc2ccc(Cl)cc2)c1C(=O)NCCCC | 33 | inactive |
| CCCNC(=O)c1onc(CSc2ccncc2)c1C(=O)NCCC | 33 | inactive |
| COc1cccc(SCc2noc(C(=O)NCCC(C)C)c2C(=O)NCCC(C)C)c1 | – | inactive |
| O=C(NCc1ccccc1)c1onc(CSc2ccncc2)c1C(=O)NCc1ccccc1 | – | inactive |
| CCCCNC(=O)c1onc(CSc2ccccn2)c1C(=O)NCCCC | – | inactive |
| CCCCNC(=O)c1onc(CSc2cccc(OC)c2)c1C(=O)NCCCC | – | inactive |

From ChEMBL document CHEMBL3046721, “3-(Arylthiomethyl)isoxazole-4,5-dicarboxamides: chemoselective nucleophilic chemistry and insecticidal activity” (2009)
